Measurements: ChEMBL document CHEMBL1138849, “5-substituted tetrazoles as bioisosteres of carboxylic acids. Bioisosterism and mechanistic studies on glutathione reductase inhibitors as antimalarials” (J Med Chem, 2004)

What was measured:
[1] = substrate: CC1=CC(=O)c2ccccc2C1=O; assay: Michaelis-Menten constant against human glutathione reductase
In short: (§1)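 Recombinant human or P. falciparum GR run as a quinone reductase without GSSG. Mix: 100 mM phosphate pH 7.0, 200 mM KCl, 100 μM NADPH, 1% DMSO, enzyme, and naphthoquinone at 10 levels from 10 to 400 μM. NADPH oxidation read at 340 nm (ε 6.22 mM⁻¹ cm⁻¹). Steady-state rates fitted to Michaelis–Menten by nonlinear regression to give Km and Vmax; kcat and kcat/Km calculated.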

[2] = substrate: CC1=CC(=O)c2ccccc2C1=O; assay: Michaelis-Menten constant against Plasmodium falciparum glutathione reductase; in short: as §1
[3] = compound: N[C@@H](CCC(=O)N[C@@H](CSSC[C@H](NC(=O)CC[C@H](N)C(=O)O)C(=O)NCC(=O)O)C(=O)NCC(=O)O)C(=O)O; assay: Inhibitory concentration against glutathione reductase (In presence of NADPH); details: Plasmodium falciparum

| Protein | Km [1] | Km [2] | Km [3] |
| --- | --- | --- | --- |
| Glutathione reductase, mitochondrial (Homo sapiens), P00390 (protein) MALLPRALSAGAGPSWRRAARAFRGFLLLLPEPAALTRALSRAMACRQEPQPQGPPPAAGAVASYDYLVIGGGSGGLASARRAAELGARAAVVESHKLGGTCVNVGCVPKKVMWNTAVHSEFMHDHADYGFPSCEGKFNWRVIKEKRDAYVSRLNAIYQNNLTKSHIEIIRGHAAFTSDPKPTIEVSGKKYTAPHILIATGGMPSTPHESQIPGASLGITSDGFFQLEELPGRSVIVGAGYIAVEMAGILSALGSKTSLMIRHDKVLRSFDSMISTNCTEELENAGVEVLKFSQVKEVKKTLSGLEVSMVTAVPGRLPVMTMIPDVDCLLWAIGRVPNTKDLSLNKLGIQTDDKGHIIVDEFQNTNVKGIYAVGDVCGKALLTPVAIAAGRKLAHRLFEYKEDSKLDYNNIPTVVFSHPPIGTVGLTEDEAIHKYGIENVKTYSTSFTPMYHAVTKRKTKCVMKMVCANKEEKVVGIHMQGLGCDEMLQGFAVAVKMGATKADFDNTVAIHPTSSEELVTLR | 31.2 µM | – | – |
| Glutathione reductase (Plasmodium falciparum 3D7), O15770 (protein) MYKHRYFHFFFFFFFFLVSTKIIRSFTFLNNNTNLSNPVYFKKKANMVYDLIVIGGGSGGMAAARRAARHNAKVALVEKSRLGGTCVNVGCVPKKIMFNAASVHDILENSRHYGFDTKFSFNLPLLVERRDKYIQRLNNIYRQNLSKDKVDLYEGTASFLSENRILIKGTKDNNNKDNGPLNEEILEGRNILIAVGNKPVFPPVKGIENTISSDEFFNIKESKKIGIVGSGYIAVELINVIKRLGIDSYIFARGNRILRKFDESVINVLENDMKKNNINIVTFADVVEIKKVSDKNLSIHLSDGRIYEHFDHVIYCVGRSPDTENLNLEKLNVETNNNYIVVDENQRTSVNNIYAVGDCCMVKKSKEIEDLNLLKLYNEETYLNKKENVTEDIFYNVQLTPVAINAGRLLADRLFLKKTRKTNYKLIPTVIFSHPPIGTIGLSEEAAIQIYGKENVKIYESKFTNLFFSVYDIEPELKEKTYLKLVCVGKDELIKGLHIIGLNADEIVQGFAVALKMNATKKDFDETIPIHPTAAEEFLTLQPWMK | – | 82.2 µM | 115 µM |
